Data reported in ChEMBL document CHEMBL3400062, “Synthesis of novel C5-curcuminoid-fatty acid conjugates and mechanistic investigation of their anticancer activity” (Bioorg Med Chem Lett, 2015).
Values after ≈ are worked out from the molar mass of the structure shown.

Assays:
[1] = Cytotoxicity against human CCL229 cells after 3 days by MTT assay; format: functional, cell-based; settings: CCL229, 72 h
How it was run: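 CCL-229 colon cancer cells grown in F12K medium (2 mM L-glutamine, 1500 mg/L sodium bicarbonate), seeded at 10,000 cells/well. Compounds added at final 5–500 µg/mL. Incubation 3 days at 37°C, humidified 5% CO2. Viability read by MTT. IC50 is the concentration giving 50% viability, taken from dose-response curves. Triplicate, mean ± SEM.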

[2] = molecular target: T1, DNA topoisomerase 1 (Homo sapiens) (UniProt P11387); assay: Inhibition of human DNA topoisomerase 1 using pHOT1 supercoiled DNA substrate incubated for 30 mins by ethidium bromide staining based gel electrophoresis method
T1 sequence (whole entry): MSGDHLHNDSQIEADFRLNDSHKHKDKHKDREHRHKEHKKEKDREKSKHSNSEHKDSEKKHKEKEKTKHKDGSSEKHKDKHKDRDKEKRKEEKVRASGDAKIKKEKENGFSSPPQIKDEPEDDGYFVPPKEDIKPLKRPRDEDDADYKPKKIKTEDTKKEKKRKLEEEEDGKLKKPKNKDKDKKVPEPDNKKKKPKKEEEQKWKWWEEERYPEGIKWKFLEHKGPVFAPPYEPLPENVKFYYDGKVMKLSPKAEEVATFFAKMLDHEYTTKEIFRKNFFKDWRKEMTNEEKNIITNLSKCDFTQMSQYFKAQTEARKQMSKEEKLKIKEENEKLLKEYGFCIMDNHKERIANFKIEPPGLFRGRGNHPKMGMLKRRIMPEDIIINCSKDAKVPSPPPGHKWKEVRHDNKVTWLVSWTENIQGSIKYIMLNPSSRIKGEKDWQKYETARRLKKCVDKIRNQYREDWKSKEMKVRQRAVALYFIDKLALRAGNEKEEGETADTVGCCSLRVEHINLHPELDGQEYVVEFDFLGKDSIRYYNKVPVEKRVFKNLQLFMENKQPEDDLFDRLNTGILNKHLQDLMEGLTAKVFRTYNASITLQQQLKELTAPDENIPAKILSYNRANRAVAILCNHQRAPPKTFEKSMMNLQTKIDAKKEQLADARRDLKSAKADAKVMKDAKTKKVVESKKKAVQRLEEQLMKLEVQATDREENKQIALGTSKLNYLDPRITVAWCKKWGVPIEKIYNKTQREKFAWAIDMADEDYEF
How it was run: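 Human DNA topoisomerase I kit with pHOT1 supercoiled DNA substrate. Compounds dissolved in 50% DMSO and tested at 10–1,500 μg/mL. Reactions run 30 min at 37°C, stopped with 10% SDS, then proteinase K 0.05 mg/mL for 15 min at 37°C. Products resolved on 1% agarose gel at 72V, stained with ethidium bromide 1 h, destained 30 min. Triplicate.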

COLO 205 [3] = assay: Induction of mitochondrial membrane permeabilization in human COLO205 cells at 46 ug/ml by JC1 dye based staining method (reference value: 14%); format: functional
How it was run: (§1)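 COLO-205 cells, 1×10^6 per sample, exposed under the same conditions and controls as the annexin assay (camptothecin, DMSO). Then labelled with JC-1 at 200 μg/ml and scored for % cells with permeabilized mitochondrial membranes. Triplicate.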

COLO 205 [4] = assay: Induction of apoptosis in human COLO205 cells assessed as caspase-3 activation at 46 ug/ml by FLICA staining based method; format: functional
How it was run: (§2)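 COLO-205 cells exposed under the annexin assay conditions (24 h; camptothecin and DMSO controls). Cells harvested and stained with fluorescent labelled inhibitors of caspases (FLICA) for active caspase 3/7, scored as % positive cells. Triplicate.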

COLO 205 [5] = assay: Induction of apoptosis in human COLO205 cells at 46 ug/ml after 24 hrs by propidium iodide and annexin V staining method (reference value: 14.3%); format: functional
[6] = molecular target: Nuclear factor NF-kappa-B complex (Homo sapiens) (UniProt Q00653+P19838+Q04206); assay: Inhibition of TNFalpha-induced nuclear factor-kappa-B (unknown origin) expressed in HEK293 cells pre-incubated for 16 hrs followed by TNFalpha stimulation for 6 hrs by luciferase reporter gene assay; format: cell-based
Nuclear factor NF-kappa-B complex (Homo sapiens), sequence (P19838 whole entry, looked up): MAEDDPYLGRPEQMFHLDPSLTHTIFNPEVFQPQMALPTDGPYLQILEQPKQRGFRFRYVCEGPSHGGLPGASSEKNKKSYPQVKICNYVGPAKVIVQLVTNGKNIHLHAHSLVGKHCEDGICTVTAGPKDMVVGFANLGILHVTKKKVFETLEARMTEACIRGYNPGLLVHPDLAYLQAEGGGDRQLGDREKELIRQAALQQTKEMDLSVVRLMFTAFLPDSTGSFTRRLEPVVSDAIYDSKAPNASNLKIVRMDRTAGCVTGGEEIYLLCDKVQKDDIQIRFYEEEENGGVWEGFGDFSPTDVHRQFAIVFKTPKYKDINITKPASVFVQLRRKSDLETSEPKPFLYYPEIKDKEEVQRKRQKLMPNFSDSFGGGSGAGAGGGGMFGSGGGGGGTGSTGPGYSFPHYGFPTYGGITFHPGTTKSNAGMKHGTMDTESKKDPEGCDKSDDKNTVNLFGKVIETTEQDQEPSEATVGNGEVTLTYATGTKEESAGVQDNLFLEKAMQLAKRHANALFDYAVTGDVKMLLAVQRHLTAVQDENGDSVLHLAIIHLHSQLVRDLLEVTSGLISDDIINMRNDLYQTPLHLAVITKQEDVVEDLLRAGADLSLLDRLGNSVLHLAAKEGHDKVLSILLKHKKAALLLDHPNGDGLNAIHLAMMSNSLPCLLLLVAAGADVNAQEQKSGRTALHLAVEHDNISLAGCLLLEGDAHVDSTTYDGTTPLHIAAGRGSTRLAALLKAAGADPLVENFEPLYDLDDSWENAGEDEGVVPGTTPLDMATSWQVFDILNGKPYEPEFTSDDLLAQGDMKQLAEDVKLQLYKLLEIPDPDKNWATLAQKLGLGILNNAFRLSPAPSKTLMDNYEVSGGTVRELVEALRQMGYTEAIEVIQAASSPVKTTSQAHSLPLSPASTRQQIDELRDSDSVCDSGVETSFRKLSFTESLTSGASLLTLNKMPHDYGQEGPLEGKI
Nuclear factor NF-kappa-B complex (Homo sapiens), sequence (Q00653 whole entry, looked up): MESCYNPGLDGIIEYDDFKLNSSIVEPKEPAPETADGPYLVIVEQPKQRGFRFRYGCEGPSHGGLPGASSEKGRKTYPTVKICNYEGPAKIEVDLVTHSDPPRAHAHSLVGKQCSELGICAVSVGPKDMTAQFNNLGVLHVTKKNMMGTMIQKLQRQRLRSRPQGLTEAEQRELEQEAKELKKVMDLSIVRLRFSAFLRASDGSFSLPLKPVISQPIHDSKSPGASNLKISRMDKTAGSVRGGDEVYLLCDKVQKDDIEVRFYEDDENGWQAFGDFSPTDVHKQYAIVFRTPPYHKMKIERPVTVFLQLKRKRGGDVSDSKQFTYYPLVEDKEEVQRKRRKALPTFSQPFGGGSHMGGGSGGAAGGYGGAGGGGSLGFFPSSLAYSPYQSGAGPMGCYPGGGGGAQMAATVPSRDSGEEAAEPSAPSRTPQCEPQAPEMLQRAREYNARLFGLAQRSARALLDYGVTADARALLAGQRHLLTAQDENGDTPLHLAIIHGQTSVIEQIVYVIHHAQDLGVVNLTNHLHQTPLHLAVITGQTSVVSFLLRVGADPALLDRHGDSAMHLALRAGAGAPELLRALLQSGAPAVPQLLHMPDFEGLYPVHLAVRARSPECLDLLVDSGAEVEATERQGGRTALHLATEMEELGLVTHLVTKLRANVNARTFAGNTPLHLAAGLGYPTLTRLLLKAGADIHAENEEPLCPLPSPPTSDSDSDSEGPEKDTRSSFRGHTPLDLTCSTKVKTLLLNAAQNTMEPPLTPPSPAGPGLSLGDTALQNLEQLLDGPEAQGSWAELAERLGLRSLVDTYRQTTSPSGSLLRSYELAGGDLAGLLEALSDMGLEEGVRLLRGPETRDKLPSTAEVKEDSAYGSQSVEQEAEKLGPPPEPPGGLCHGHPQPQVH
Nuclear factor NF-kappa-B complex (Homo sapiens), sequence (Q04206 whole entry, looked up): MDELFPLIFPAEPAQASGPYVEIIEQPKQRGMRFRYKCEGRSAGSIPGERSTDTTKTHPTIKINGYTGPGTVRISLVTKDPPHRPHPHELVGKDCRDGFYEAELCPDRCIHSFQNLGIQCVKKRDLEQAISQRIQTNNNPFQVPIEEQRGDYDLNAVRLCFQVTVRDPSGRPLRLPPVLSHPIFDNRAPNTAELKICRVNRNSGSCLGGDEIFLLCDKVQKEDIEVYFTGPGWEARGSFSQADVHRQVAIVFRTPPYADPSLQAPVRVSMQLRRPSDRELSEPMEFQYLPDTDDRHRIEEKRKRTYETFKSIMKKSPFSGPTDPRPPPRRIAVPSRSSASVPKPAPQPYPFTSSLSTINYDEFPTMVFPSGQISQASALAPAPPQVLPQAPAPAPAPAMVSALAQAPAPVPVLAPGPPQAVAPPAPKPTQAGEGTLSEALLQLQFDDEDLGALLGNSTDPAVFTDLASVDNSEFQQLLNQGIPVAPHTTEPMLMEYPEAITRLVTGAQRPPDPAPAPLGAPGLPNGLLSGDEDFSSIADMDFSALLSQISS
How it was run: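 NFκB reporter HEK293 cells seeded at 30,000/well in assay medium without hygromycin B and allowed to reattach overnight at 37°C, 5% CO2. Compound dilutions added for 16 h (DMSO in untreated and cell-free controls). Mouse TNFα 5 ng/mL then added for 6 h. Cells lysed with one-step luciferase reagent about 15 min at room temperature, luminescence read. Non-linear regression; triplicate, mean ± SEM.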

PBMC = assay: Cytotoxicity against human PBMC after 3 days by MTT assay; format: cell-based; settings: 72 h
How it was run: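 PBMCs from healthy volunteers cultured in IL-2-supplemented medium, seeded at 4×10^5–5×10^4 cells/well. Compounds added at final 2–100 µg/mL. Incubation 3 days at 37°C, humidified 5% CO2, then MTT read-out. IC50 is the concentration giving 50% viability, from dose-response curves. Triplicate, mean ± SEM.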

COLO 205 [7] = assay: Induction of mitochondrial membrane permeabilization in human COLO205 cells at 7.4 ug/ml by JC1 dye based staining method (reference value: 14%); format: functional; how it was run: as §1
COLO 205 [8] = assay: Induction of apoptosis in human COLO205 cells at 7.4 ug/ml after 24 hrs by propidium iodide and annexin V staining method (reference value: 14.3%); format: functional
COLO 205 [9] = assay: Induction of apoptosis in human COLO205 cells assessed as caspase-3 activation at 7.4 ug/ml by FLICA staining based method; format: functional; how it was run: as §2
COLO 205 [10] = assay: Induction of apoptosis in human COLO205 cells at 3.5 ug/ml after 24 hrs by propidium iodide and annexin V staining method (reference value: 14.3%); format: functional
COLO 205 [11] = assay: Induction of apoptosis in human COLO205 cells assessed as caspase-3 activation at 3.5 ug/ml by FLICA staining based method; format: functional
How it was run: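 COLO-205 cells treated as in the annexin assay (24 h exposure); cells harvested and stained with fluorescent labelled caspase inhibitors (FLICA) for active caspase 3/7; read as percent of cells with active caspase; triplicate runs.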

COLO 205 [12] = assay: Induction of mitochondrial membrane permeabilization in human COLO205 cells at 3.5 ug/ml by JC1 dye based staining method (reference value: 14%); format: functional

SMILES | IC50 [1] | IC50 (PBMC) | also measured
CCCCCCCCCCCCCCCC(=O)Oc1cc(/C=C2\CCC/C(=C\c3ccc(OC)c(OC(=O)CCCCCCCCCCCCCCC)c3)C2=O)ccc1OC | 130 µg/mL (≈ 154 µM) |  | 
CCCCCCCCCC(=O)Oc1ccc(/C=C/C(=O)/C=C/c2ccc(OC(=O)CCCCCCCCC)cc2)cc1 | 180 µg/mL (≈ 313 µM) |  | 
CCCCCCCCCC(=O)Oc1cc(/C=C/C(=O)/C=C/c2ccc(OC)c(OC(=O)CCCCCCCCC)c2)ccc1OC | 66 µg/mL (≈ 104 µM) |  | 
CCCCCCCCCC(=O)Oc1cccc(/C=C/C(=O)/C=C/c2cccc(OC(=O)CCCCCCCCC)c2)c1 | 22.5 µg/mL (≈ 39.1 µM) | 35.9 µg/mL (≈ 62.5 µM) | MIC [2]: 50 µg/mL (≈ 87 µM); Activity (COLO 205 [3]): 68%; Activity (COLO 205 [4]): 19.5%; Activity (COLO 205 [5]): 27.5%; inhibition [6]: Dose-dependent effect
CCCCCCCCCCCCCCCC(=O)Oc1cccc(/C=C/C(=O)/C=C/c2cccc(OC(=O)CCCCCCCCCCCCCCC)c2)c1 | 113 µg/mL (≈ 152 µM) |  | 
CCCCCCCCCC(=O)Oc1ccc(/C=C/C(=O)/C=C/c2ccc(OC(=O)CCCCCCCCC)c(OC)c2)cc1OC | 143 µg/mL (≈ 225 µM) |  | 
CCCCCCCCCCCCCCCC(=O)Oc1cccc(/C=C2\CCC/C(=C\c3cccc(OC(=O)CCCCCCCCCCCCCCC)c3)C2=O)c1 | 29.3 µg/mL (≈ 37.4 µM) | 36.3 µg/mL (≈ 46.3 µM) | MIC [2]: 250 µg/mL (≈ 319 µM)
CCCCCCCCCCCCCCCC(=O)Oc1ccc(/C=C/C(=O)/C=C/c2ccc(OC(=O)CCCCCCCCCCCCCCC)c(OC)c2)cc1OC | 56.1 µg/mL (≈ 69.8 µM) | 40.6 µg/mL (≈ 50.5 µM) | MIC [2]: 100 µg/mL (≈ 125 µM)
CCCCCCCCCCCCCCCC(=O)Oc1ccc(/C=C2\CCC/C(=C\c3ccc(OC(=O)CCCCCCCCCCCCCCC)c(OC)c3)C2=O)cc1OC | 139 µg/mL (≈ 165 µM) |  | 
CCCCCCCCCCCCCCCC(=O)Oc1cc(/C=C/C(=O)/C=C/c2ccc(OC)c(OC(=O)CCCCCCCCCCCCCCC)c2)ccc1OC | 70.5 µg/mL (≈ 87.8 µM) |  | 
COc1cc(/C=C/C(=O)CC(=O)/C=C/c2ccc(O)c(OC)c2)ccc1O [CURCUMIN] | 26.8 µg/mL (≈ 72.7 µM) | 12.3 µg/mL (≈ 33.4 µM) | Activity (COLO 205 [7]): 23%; Activity (COLO 205 [8]): 27.5%; Activity (COLO 205 [9]): 23.3%; inhibition [6]: Dose-dependent effect
CC[C@@]1(O)C(=O)OCc2c1cc1n(c2=O)Cc2cc3ccccc3nc2-1 [CAMPTOTHECIN] |  |  | Activity (COLO 205 [10]): 29%; Activity (COLO 205 [11]): 30%; Activity (COLO 205 [12]): 48.5%
